Measurements taken from ChEMBL document CHEMBL4406880, “Design, synthesis, and bioactivity of dihydropyrimidine derivatives as kinesin spindle protein inhibitors” (Bioorg Med Chem, 2019).

Experiments:
Format in all cases: functional
[1] = system: EKVX; assay: Growth inhibition of human EKVX cells incubated for 48 hrs by sulforhodamine B assay
Summary of the method: (§1)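 NCI-60 five-dose mode: five tenfold dilutions (0.01, 0.1, 1, 10, 100 µM) are applied for 48 h to cells in RPMI 1640 with 5% FBS at 37 °C. Endpoint is TCA fixation with sulforhodamine B read at 515 nm. % growth comes from the 0 h and control absorbances. GI50 is the concentration giving a 50% reduction in net cell growth.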

[2] = system: KM12; assay: Growth inhibition of human KM12 cells incubated for 48 hrs by sulforhodamine B assay; details: KM12, 48 h
Summary of the method: (§2)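 NCI-60 five-dose SRB assay in RPMI 1640 with 5% FBS, 37 °C, 5% CO2. Compound given at five tenfold dilutions, 0.01–100 µM, for 48 h. Adherent cells fixed with TCA, suspension cells with 16% final TCA. Bound SRB read at 515 nm and growth calculated against time-zero and untreated controls. GI50 taken from dose–response curves as the concentration giving a 50% decrease in net cell growth.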

[3] = system: Malme-3M; assay: Growth inhibition of human MALME-3M cells incubated for 48 hrs by sulforhodamine B assay; summary of the method: as §2
[4] = system: SK-OV-3; assay: Growth inhibition of human SKOV3 cells incubated for 48 hrs by sulforhodamine B assay; details: SK-OV-3, 48 h
Summary of the method: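 NCI-60 five-dose SRB assay. Cells were exposed for 48 h to tenfold dilutions of 0.01, 0.1, 1, 10 and 100 µM, in RPMI 1640 with 5% FBS. Plates fixed with TCA at the time of drug addition served as the time-zero reference. GI50 is the concentration giving a 50% reduction in net growth. TGI is total growth inhibition. LC50 is a net 50% loss of the initial cells.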

[5] = system: SNB-75; assay: Cell cycle arrest in human SNB75 cells assessed as accumulation in G0/G1 phase at 2 uM incubated for 24 hrs by propidium iodide based flow cytometry (reference value: 55.62 %)
Summary of the method: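 SNB-75 cells were exposed to 2 µM for 24 h at 37 °C, 5% CO2, then washed with PBS and fixed in 70% ethanol on ice for 15 min. They were stained 1 h at room temperature with 50 µg/mL propidium iodide, 0.1 mg/mL RNase A and 0.05% Triton X-100. DNA content was read by flow cytometry to give the % of cells in pre-G1, G0/G1, S and G2/M.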

[6] = system: M14; assay: Growth inhibition of human M14 cells assessed as cell viability at 100 uM incubated for 48 hrs by sulforhodamine B assay; details: M14, 48 h, read-out: Activity
[7] = system: SF-295; assay: Growth inhibition of human SF295 cells assessed as cell viability at 100 uM incubated for 48 hrs by sulforhodamine B assay; details: SF-295, 48 h, read-out: Activity
[8] = system: MDA-MB-468; assay: Growth inhibition of human MDA-MB-468 cells assessed as cell viability at 1 uM incubated for 48 hrs by sulforhodamine B assay; details: MDA-MB-468, 48 h, read-out: Activity
[9] = system: BT-549; assay: Growth inhibition of human BT549 cells assessed as cell viability at 1 uM incubated for 48 hrs by sulforhodamine B assay; details: BT-549, 48 h, read-out: Activity
[10] = system: NCI/ADR-RES; assay: Growth inhibition of human NCI/ADR-RES cells assessed as cell viability at 1 uM incubated for 48 hrs by sulforhodamine B assay; details: read-out: Activity
[11] = system: OVCAR-5; assay: Growth inhibition of human OVCAR5 cells assessed as cell viability at 1 uM incubated for 48 hrs by sulforhodamine B assay; details: OVCAR-5, 48 h, read-out: Activity
[12] = system: MDA-MB-435; assay: Growth inhibition of human MDA-MB-435 cells assessed as cell viability at 1 uM incubated for 48 hrs by sulforhodamine B assay; details: MDA-MB-435, 48 h, read-out: Activity
[13] = system: HCC 2998; assay: Growth inhibition of human HCC2998 cells assessed as cell viability at 1 uM incubated for 48 hrs by sulforhodamine B assay; details: HCC 2998, 48 h, read-out: Activity
[14] = system: NCI-H522; assay: Growth inhibition of human NCI-H522 cells assessed as cell viability at 1 uM incubated for 48 hrs by sulforhodamine B assay; details: NCI-H522, 48 h, read-out: Activity
[15] = system: NCI-H322M; assay: Growth inhibition of human NCI-H322M cells assessed as cell viability at 1 uM incubated for 48 hrs by sulforhodamine B assay; details: read-out: Activity
[16] = system: K562; assay: Growth inhibition of human K562 cells assessed as cell viability at 1 uM incubated for 48 hrs by sulforhodamine B assay; details: K562, 48 h, read-out: Activity
[17] = system: ACHN; assay: Growth inhibition of human ACHN cells assessed as cell viability at 0.1 uM incubated for 48 hrs by sulforhodamine B assay; details: read-out: Activity; summary of the method: as §1
[18] = system: UACC-257; assay: Growth inhibition of human UACC257 cells assessed as cell viability at 0.1 uM incubated for 48 hrs by sulforhodamine B assay; details: UACC-257, 48 h, read-out: Activity
[19] = system: M14; assay: Growth inhibition of human M14 cells assessed as cell viability at 0.1 uM incubated for 48 hrs by sulforhodamine B assay; details: M14, 48 h, read-out: Activity
[20] = system: SF-268; assay: Growth inhibition of human SF268 cells assessed as cell viability at 0.1 uM incubated for 48 hrs by sulforhodamine B assay; details: SF-268, 48 h, read-out: Activity
[21] = system: MDA-MB-468; assay: Growth inhibition of human MDA-MB-468 cells assessed as cell viability at 0.001 uM incubated for 48 hrs by sulforhodamine B assay relative to control; details: MDA-MB-468, 48 h, read-out: Activity
[22] = system: SNB-75; assay: Growth inhibition of human SNB75 cells assessed as cell viability at 0.001 uM incubated for 48 hrs by sulforhodamine B assay relative to control; details: SNB-75, 48 h, read-out: Activity
[23] = system: 786-0; assay: Growth inhibition of human 786-0 cells assessed as cell viability at 100 uM incubated for 48 hrs by sulforhodamine B assay; details: 786-0, 48 h, read-out: Activity; summary of the method: as §1
[24] = system: SN12C; assay: Growth inhibition of human SN12C cells assessed as cell viability at 100 uM incubated for 48 hrs by sulforhodamine B assay; details: read-out: Activity
[25] = system: MDA-MB-231; assay: Growth inhibition of human MDA-MB-231 cells assessed as cell viability at 100 uM incubated for 48 hrs by sulforhodamine B assay; details: MDA-MB-231, 48 h, read-out: Activity

## CC1=C(C(=O)OCc2ccccc2)C(c2ccc3c(c2)OCO3)n2c(nc3ccccc32)N1 (racemic)
[1]; read-out: GI50
  GI50: 0.69 µM
[1]; read-out: LC50
  LC50: > 100 µM
[1]; read-out: TGI
  TGI: > 100 µM
[1]; read-out: pGI50 (converted)
  GI50: 0.692 µM
[1]; read-out: pLC50 (converted)
  LC50: > 100 µM
[1]; read-out: pTGI
  TGI: > 100 µM
[2]; read-out: GI50
  GI50: 0.34 µM
[2]; read-out: LC50
  LC50: > 100 µM
[2]; read-out: TGI
  TGI: > 100 µM
[2]; read-out: pGI50 (converted)
  GI50: 0.339 µM
[2]; read-out: pLC50 (converted)
  LC50: > 100 µM
[2]; read-out: pTGI
  TGI: > 100 µM
[3]; read-out: GI50
  GI50: 0.44 µM
[3]; read-out: LC50
  LC50: > 100 µM
[3]; read-out: TGI
  TGI: > 100 µM
[3]; read-out: pGI50 (converted)
  GI50: 0.437 µM
[3]; read-out: pLC50 (converted)
  LC50: > 100 µM
[3]; read-out: pTGI
  TGI: > 100 µM
[4]; read-out: GI50
  GI50: 0.47 µM
[4]; read-out: LC50 (the source's name)
  CC50: > 100 µM
[4]; read-out: TGI
  TGI: > 100 µM
[4]; read-out: pGI50 (converted)
  GI50: 0.468 µM
[4]; read-out: pLC50 (the source's name) (converted)
  CC50: > 100 µM
[4]; read-out: pTGI
  TGI: > 100 µM
[5]
  Activity: 34.52%
[6]
  viability at 100 µM: 24%
[7]
  viability at 100 µM: 8%
[8]
  viability at 1 µM: -9%
[9]
  viability at 1 µM: 49%
[10]
  viability at 1 µM: 17%
[11]
  viability at 1 µM: 52%
[12]
  viability at 1 µM: -39%
[13]
  viability at 1 µM: 59%
[14]
  viability at 1 µM: 3%
[15]
  viability at 1 µM: 48%
[16]
  viability at 1 µM: 23%
[17]
  viability at 0.1 µM: 107%
[18]
  viability at 0.1 µM: 91%
[19]
  viability at 0.1 µM: 90%
[20]
  viability at 0.1 µM: 94%
[21]
  viability at 0.001 µM: 90%
[22]
  viability at 0.001 µM: 61%
[23]
  viability at 100 µM: 22%
[24]
  viability at 100 µM: 25%
[25]
  viability at 100 µM: 49%
